Screens deposited in PubChem BioAssay by Broad Institute.
Rows were chosen to be rich in hits. Some 3.1% of all compounds tested hit in one or more screens of this group.
DENV2 CPE rescue = inhibitors of DENV2 cytopathic effect. DENV2-infected cells, cytopathic effect rescue, plate reader. CPE inhibition, % at 9.99 µM. actives 1.7% (n = 350,000). AID 651640; in the data active = CPE inhibition above about 20%, passing the limit was not always enough; inconclusive = no clear call, values can overlap the other calls; tested in BHK-21 cells
Cneo AK release = Cryptococcus neoformans lysis via adenylate kinase release; lysis activity, % at 15 µM; actives 0.2% (n = 360,000); C. neoformans lysis, adenylate kinase release luminescence, 4 h; normalised: neutral wells 0, clomiphene wells 100;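 active = mean lysis activity across replicates of at least 80%, whatever share of replicates individually reach that level; inactive = mean lysis activity below 80%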
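Assay system: log-phase C. neoformans yeast / Quantity: yeast cell density of 5 × 10^6 cells/mL / Medium: fresh YPD growth medium / Compound: single dose / Timing: static 4 h at 37 °C with compound, 1 h detection / Measured by: adenylate kinase release luminescence / Read-out: lysis from increased AK signal / Benchmarks: Clomiphene as positive lysis control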
E-sel inducer = E-selectin induction on HUVECs; P16581; HUVEC E-selectin immunofluorescence imaging; normalized: neutral wells 0, TNF-alpha wells 100; activation, % at 7.58 µM; actives 0.37% (n = 260,000); AID 686992;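 active = mean E-selectin-positive cell signal at least 10% of the positive control, reached in at least 60% of replicates, without over 20% cell loss; inconclusive = no rule given, readout overlaps actives, possibly toxicity-flagged; inactive = the rest, including those meeting only one limit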
Target sequence (P16581 whole entry, looked up): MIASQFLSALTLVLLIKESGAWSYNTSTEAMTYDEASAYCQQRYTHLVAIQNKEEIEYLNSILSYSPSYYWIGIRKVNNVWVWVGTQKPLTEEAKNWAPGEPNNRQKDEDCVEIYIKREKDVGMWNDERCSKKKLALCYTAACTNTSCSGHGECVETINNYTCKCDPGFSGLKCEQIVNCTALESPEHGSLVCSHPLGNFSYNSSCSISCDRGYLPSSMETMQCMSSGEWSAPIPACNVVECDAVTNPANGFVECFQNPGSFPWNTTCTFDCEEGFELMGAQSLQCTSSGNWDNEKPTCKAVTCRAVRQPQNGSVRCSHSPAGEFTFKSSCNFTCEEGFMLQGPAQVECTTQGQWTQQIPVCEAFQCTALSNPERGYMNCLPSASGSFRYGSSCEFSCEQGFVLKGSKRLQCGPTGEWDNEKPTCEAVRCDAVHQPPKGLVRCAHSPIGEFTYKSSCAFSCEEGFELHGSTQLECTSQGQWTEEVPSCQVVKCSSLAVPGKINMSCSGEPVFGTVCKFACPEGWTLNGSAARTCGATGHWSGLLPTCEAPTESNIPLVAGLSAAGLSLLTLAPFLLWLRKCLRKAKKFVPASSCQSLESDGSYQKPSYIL
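material = human umbilical vein endothelial cells (HUVEC), E-selectin induction | quantity = 3,000 cells/well | medium = EGM-2 growth medium on 0.1% gelatin-coated wells | technique = immunofluorescence imaging | read-out basis = % PE-positive cells | control set = TNF-alpha positive control, DMSO neutral control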
Ecoli rRNA inh = inhibits bacterial ribosomal RNA function over humanized ribosomes. actives 1.6% (n = 350,000). E. coli WT GFP vs humanized-ribosome RFP mutants, fluorescence, 24 h; active compounds read low; DMSO median 0, no signal -100. GFP signal change (wild-type ribosome), % (concentration not given with the values);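 active = significant combined selectivity score with lowered wild-type GFP, culture density cut under 30%, mutant RFP and density less affected; inactive = any of these conditions unmet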
miR122 inh = blocks miR-122 activity in Huh7 sensor cells; Huh7 miR-122 Renilla luciferase sensor, 48 h; neutral wells = 0, positive control = 100; activation (reporter increase), % at 12.5 µM; actives 0.3% (n = 340,000); AID 602342;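 active = mean replicate activation score at least 90 and every replicate individually at or above 90; inconclusive = only one of the two criteria met; inactive = neither criterion met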;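 note: higher luciferase means less miR-122 activity so hits act as miR-122 inhibitors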
A number is an active result; - = inactive; ? = inconclusive; . = not tested or not shown.

SMILES	DENV2 CPE rescue	Cneo AK release	E-sel inducer	Ecoli rRNA inh	miR122 inh
CCS(=O)(=O)N[C@H]1CC[C@@H](CC(=O)NCc2ccc(Cl)cc2)O[C@@H]1CO	-	-	.	.	.
Cc1noc(C)c1S(=O)(=O)Nc1ccc2c(c1)C(=O)N([C@H](C)CO)C[C@H](C)[C@H](CN(C)C(=O)C1CCCCC1)OCCCC[C@@H](C)O2	47	-	-	-	-
CCN(CC)CCN(C(=O)c1ccc2c(c1)OCCO2)c1nc2cc(C)cc(C)c2s1	?	-	-	-21	-
CCOc1ccccc1N1CCN(C(=O)c2ccccc2OCc2c(C)noc2C)CC1	-	-	.	-16	-
COc1ccc(CCN2CCC(CN3C(=S)NC[C@@H]3Cc3ccccc3)CC2)cc1OC	93	.	-	-	.
COc1cccc(/C=C/C(=O)OCC(=O)N2c3ccccc3CC2C)c1 (stereo not drawn)	-	-	-	-18	-
O=S(=O)(N[C@@H]1CC[C@H](CCn2cc(-c3ccccc3F)nn2)O[C@H]1CO)c1ccc(Cl)cc1	-	-	-	-	.
COc1ccc(CN2CCC[C@]3(N[C@H](c4ccc(OC)cc4)[C@@H]4C(=O)N(C)C(=O)[C@@H]43)C2=O)cc1	27	-	-	-	-
CO[C@H]1CN(C)C(=O)c2ccc(NC(=O)c3ccccc3)cc2OC[C@H](C)N(C(=O)CN(C)C)C[C@@H]1C	.	.	.	-	.
CC[C@H]1C/C=C\C[C@@H](c2ccc(F)cc2)NC(=O)CCC(=O)N1	.	.	.	-	.
CC(=O)Nc1cccc(-c2csc(NCc3ccccc3)n2)c1	-	.	-	-30	.
O=C1NC[C@H](CCCCN2C[C@H](Cc3ccc(O)cc3)N(CCc3ccccc3)C(=O)C2=O)N(CC2CCCCC2)C1=O	-	.	-	-27	.
CCCN1C[C@@H](C)[C@H](OC)CN(C)C(=O)c2ccc(NC(=O)c3cnccn3)cc2OC[C@@H]1C	-	-	-	-	.
Cc1ccccc1S(=O)(=O)N1C[C@@H](O)COC[C@@H]2O[C@H](CC(=O)N3CCCCC3)CC[C@H]21	110	-	-	-	-
CCN1CCN(Cc2ccc(NC(=O)c3cc(NC(=O)c4cnn(-c5ccccc5)c4N)cc(OC)c3)cc2C(F)(F)F)CC1	82	-	-	-	-
CCO[C@H]1OC(C(=O)O)=C[C@@H](c2ccc3c(c2)OCO3)[C@@H]1CCCO	24	-	-	-	-
CC(=O)Nc1ccc(NC(=O)c2ccc(-c3ccc([N+](=O)[O-])cc3)o2)cc1	-	-	-	-	-
O=C(Cc1c(F)cccc1Cl)OCC(=O)N1CCN(c2ccccc2)CC1	-	-	.	-21	-
CCOc1ccc(OCCSc2nc3ccccc3[nH]2)cc1	-	-	.	-28	-
CC(=O)N1CC[C@@H]2[C@H]1c1cc(-c3cccc(F)c3)ccc1N[C@@H]2CO	-	-	-	-	-
COc1ccc2c3c(n(C)c2c1)[C@H](CO)N(C(=O)Nc1ccc(F)cc1)CC31CCN(C(=O)CC2CC2)CC1	-	.	-	-	.
N#Cc1cccc(-c2ccc3c(c2)[C@@H]2[C@@H](CCN2C(=O)C2CCCCC2)[C@@H](CO)N3)c1	-	-	-	-	-
O=c1[nH]c2ccccc2nc1-c1c[nH]c2ccccc12	-	-	-	-26	-
CC(C)CC#Cc1ccc2c(c1)O[C@@H](CN(C)Cc1cccc(F)c1)[C@H](C)CN([C@H](C)CO)S2(=O)=O	-	-	-	-	-
CC1CC(C)CN(c2oc(Cc3ccccc3)nc2C#N)C1 (stereo not drawn)	.	.	-	.	.
SMILES	DENV2 CPE rescue	Cneo AK release	E-sel inducer	Ecoli rRNA inh	miR122 inh
Cc1cc(C)c(C)c(S(=O)(=O)NC2CCN(Cc3ccccc3)CC2)c1C	-	-	-	-	216
CC(C)NC(=O)Nc1ccc2c(c1)CC(=O)N([C@H](C)CO)C[C@H](C)[C@@H](CN(C)Cc1ccc(C(F)(F)F)cc1)O2	-	-	-	-	-
C[C@@H]1CN([C@H](C)CO)S(=O)(=O)c2ccc(-c3ccccc3)cc2O[C@H]1CN(C)S(C)(=O)=O	-	-	58	-	-
CC(C)(C(=O)N1CCC1(C)C(=O)NS(=O)(=O)c1cccc(F)c1)c1ccccc1 (stereo not drawn)	-	-	-	.	-
C[C@H](CO)N1C[C@H](C)[C@H](CN(C)S(=O)(=O)c2cn(C)cn2)Oc2ccc(NS(=O)(=O)c3cn(C)cn3)cc2C1=O	.	.	-	-	-
C[C@@H]1CN([C@H](C)CO)C(=O)Cc2cc(NC(=O)Cc3cn(C)c4ccccc34)ccc2O[C@@H]1CN(C)C(=O)Nc1cccc2ccccc12	45.0	-	-	-	-
O=C(Nc1ccccc1)c1cc([N+](=O)[O-])ccc1Cl	-	-	-	.	-
Cc1ccc(C)c(NS(=O)(=O)c2ccc3oc(=O)ccc3c2)c1	-	-	.	-	-
CC(C)NC(=O)N1CCCCN2[C@@H](CO)[C@H](c3ccc(Br)cc3)[C@@H]2C1	-	-	-	-	-
CC(C)NC(=O)N1CCCCN2[C@@H](CO)[C@@H](c3ccc(Br)cc3)[C@@H]2C1	68	-	-	-	-
CCCCCCNc1c([N+](=O)[O-])c(=O)sc2ccccc12	-	.	-	-24.4	-
CNC(=O)C[C@H]1CC[C@H]2[C@@H](COC[C@H](O)CN2C(=O)Nc2ccc3c(c2)OCO3)O1	-	-	-	-	-
CC(=O)Nc1ccc(-c2csc(Nc3cc(C)ccn3)n2)cc1	-	-	-	-48	-
CN1c2ccc(Br)cc2[C@@H]2[C@@H](CCN2S(=O)(=O)c2ccccc2)[C@H]1CO	116	-	-	-	-
N/C(=N\OC(=O)c1ccccc1)c1ccccn1	-	-	.	-	-
O=C(c1cccc(F)c1)N1CCCCN2[C@H](CO)[C@@H](c3ccc(-c4ccncc4)cc3)[C@H]2C1	-	-	-	-	-
CNC(=O)C[C@@H]1CC[C@H]2[C@@H](COc3ccc(NC(=O)NC(C)C)cc3C(=O)N2C)O1	-	-	-	-	-
CCCN1C[C@H](C)[C@H](OC)CN(C)C(=O)c2cc(NC(=O)CC(F)(F)F)ccc2OC[C@@H]1C	-	.	-	-	.
Cc1noc(C)c1NC(=O)Nc1ccc2c(c1)CC(=O)N([C@@H](C)CO)C[C@H](C)[C@@H](CN(C)C(=O)Nc1ccc(F)cc1)O2	-	-	72.5	-	-
CN(C)CC#Cc1ccc([C@H]2[C@@H](CO)N3CCCCN(C(=O)c4ccc5c(c4)OCO5)C[C@H]23)cc1	22.3	-	-	-	-
C[C@H]1CN([C@@H](C)CO)S(=O)(=O)c2ccc(-c3ccccc3)cc2O[C@@H]1CN(C)Cc1ccncc1	-	-	-	-	-
COc1ccc(NC(=O)Nc2ccc3c(c2)C(=O)N([C@@H](C)CO)C[C@@H](C)[C@H](CN(C)C(=O)CCCN(C)C)OCCCC[C@@H](C)O3)cc1	-	-	-	-	-
CCC(=O)N1CC2(C1)[C@H](c1ccccc1)[C@H](CO)N2Cc1cccc(Cl)c1	-	.	-	-	.
COCCNC(=O)C[C@@H]1C[C@H]2c3cc(NC(=O)Nc4ccc(OC)cc4)ccc3O[C@H]2[C@@H](CO)O1	114	-	-	-	-
COc1ccc(NC(=O)N(C)C[C@@H]2OCCCC[C@H](C)Oc3ccc(NC(=O)Nc4cccc5ccccc45)cc3C(=O)N([C@H](C)CO)C[C@@H]2C)cc1	-	-	-	-	-
